One series has as its system HeLa. Nature of the series: Cytotoxicity against human HeLa cells at 1 to 10 uM after 24 hrs by MTS assay. It counts as cell-based. The essentials:
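HeLa cells at ~80% confluence, uninfected, exposed to 1–100 μM PPMO or water (mock) in serum-free DMEM-F-12 (1:1) for 24 h. MTS reagent was added for 4 h and absorbance read at 492 nm. Viability was expressed as percent of water-treated cells (set to 100%), averaged over 12 wells.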

The next series has as its system Poliovirus 1. Nature of the series: Antiviral activity against Human poliovirus type 1 infected in Human HeLa cells assessed as log reduction in viral titer at 5 uM measured after 24 hrs post infection by plaque assay. Type of series: functional, organism-based. Put shortly: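 Nearly confluent HeLa cells were infected 1 h with a clinical PV1 isolate (passaged once in Vero and once in HeLa) at MOI 0.05. Inoculum was replaced by medium with 10% calf serum containing PPMO (2.5 or 5 μM) or water, at 37°C. Supernatant titre at 24 h p.i. was measured by plaque assay with 36 h plaque development.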

For a further series, the system named is rhinovirus B14. Nature of the series: Antiviral activity against Human rhinovirus type 14 infected in Human HeLa cell assessed as log reduction in viral titer at 5 uM measured after 48 hrs post infection by plaque assay. It counts as functional, organism-based. Put shortly: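 HRV14 from an infectious clone was used to infect nearly confluent HeLa cells for 1 h at MOI 0.03. Cells were then kept in 10% calf serum medium with PPMO or water at 34°C. Supernatant titre at 48 h p.i. was measured by plaque assay at 34°C with 72 h plaque development. Two experiments were averaged.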

The subject of a further series is Vero. Nature of the series: Cytotoxicity against African green monkey Vero cells at 10 uM after 24 hrs by MTS assay. Type of series: cell-based. As to conditions: chlorocebus sabaeus.
A further series concerns SK-N-MC. Nature of the series: Cytotoxicity against human SK-N-MC cell at 10 uM after 24 hrs by MTS assay. Type of series: cell-based.

Drawing on ChEMBL document CHEMBL1629545, “A morpholino oligomer targeting highly conserved internal ribosome entry site sequence is able to inhibit multiple species of picornavirus” (Antimicrob Agents Chemother, 2008), this text covers Activity and FC for one compound.

The structures appear in SMILES notation.

For the compound `Cc1cn([C@H]2CN(P(=O)(OC[C@@H]3CN(P(=O)(OC[C@@H]4CNC[C@H](n5cnc6c(=O)[nH]c(N)nc65)O4)N(C)C)C[C@H](n4cnc5c(N)ncnc54)O3)N(C)C)C[C@@H](COP(=O)(N(C)C)N3C[C@@H](COP(=O)(N(C)C)N4C[C@@H](COP(=O)(N(C)C)N5C[C@@H](COP(=O)(N(C)C)N6C[C@@H](COP(=O)(N(C)C)N7C[C@@H](COP(=O)(N(C)C)N8C[C@@H](COP(=O)(N(C)C)N9C[C@@H](COP(=O)(N(C)C)N%10C[C@@H](COP(=O)(N(C)C)N%11C[C@@H](COP(=O)(N(C)C)N%12C[C@@H](COP(=O)(N(C)C)N%13C[C@@H](COP(=O)(N(C)C)N%14C[C@@H](COP(=O)(N(C)C)N%15C[C@@H](COP(=O)(N(C)C)N%16C[C@@H](COP(=O)(N(C)C)N%17C[C@@H](COP(=O)(N(C)C)N%18C[C@@H](COP(=O)(N(C)C)N%19C[C@@H](COP(=O)(N(C)C)N%20C[C@@H](COP(=O)(N(C)C)N%21C[C@@H](COP(=O)(N(C)C)N%22C[C@@H](COP(=O)(N(C)C)N%23C[C@@H](COP(=O)(N(C)C)N%24CCN(C(=O)[C@H](CS)NC(=O)[C@H](Cc%25ccccc%25)NC(=O)[C@H](Cc%25ccccc%25)NC(=O)[C@H](CCCNC(=N)N)NC(=O)[C@H](CCCNC(=N)N)NC(=O)[C@H](CCCNC(=N)N)NC(=O)[C@H](CCCNC(=N)N)NC(=O)[C@H](CCCNC(=N)N)NC(=O)[C@H](CCCNC(=N)N)NC(=O)[C@H](CCCNC(=N)N)NC(=O)[C@H](CCCNC(=N)N)NC(=O)[C@@H](N)CCCNC(=N)N)CC%24)O[C@@H](n%24cnc%25c(=O)[nH]c(N)nc%25%24)C%23)O[C@@H](n%23cnc%24c(N)ncnc%24%23)C%22)O[C@@H](n%22cnc%23c(=O)[nH]c(N)nc%23%22)C%21)O[C@@H](n%21cnc%22c(N)ncnc%22%21)C%20)O[C@@H](n%20cnc%21c(N)ncnc%21%20)C%19)O[C@@H](n%19cnc%20c(N)ncnc%20%19)C%18)O[C@@H](n%18ccc(N)nc%18=O)C%17)O[C@@H](n%17cnc%18c(N)ncnc%18%17)C%16)O[C@@H](n%16ccc(N)nc%16=O)C%15)O[C@@H](n%15cnc%16c(=O)[nH]c(N)nc%16%15)C%14)O[C@@H](n%14cnc%15c(=O)[nH]c(N)nc%15%14)C%13)O[C@@H](n%13cnc%14c(N)ncnc%14%13)C%12)O[C@@H](n%12ccc(N)nc%12=O)C%11)O[C@@H](n%11cnc%12c(N)ncnc%12%11)C%10)O[C@@H](n%10ccc(N)nc%10=O)C9)O[C@@H](n9ccc(N)nc9=O)C8)O[C@@H](n8ccc(N)nc8=O)C7)O[C@@H](n7cnc8c(N)ncnc87)C6)O[C@@H](n6cnc7c(N)ncnc76)C5)O[C@@H](n5cnc6c(N)ncnc65)C4)O[C@@H](n4cnc5c(=O)[nH]c(N)nc54)C3)O2)c(=O)[nH]c1=O` (stereo not given in full), the Activity entry in the series on HeLa, in the series with Vero and in the series with SK-N-MC was “Non-toxic” each time. The FC in the series on Poliovirus 1 and in the series on rhinovirus B14 was 2 throughout.
